According to ChEMBL document CHEMBL1955847, “2-Morpholinoisoflav-3-enes as flexible intermediates in the synthesis of phenoxodiol, isophenoxodiol, equol and analogues: vasorelaxant properties, estrogen receptor binding and Rho/RhoA kinase pathway inhibition” (Bioorg Med Chem, 2012):
The source made the active and inactive calls. The rule behind the calls is not given here.

Key:
Aorta [1] = experiment: Vasorelaxant activity in Sprague-Dawley rat thoracic aorta assessed as inhibition of U46619-induced GTP RhoA level at 100 uM pretreated for 30 mins measured after 45 mins by spectrometric analysis; assay type: functional, tissue-based
Procedure, shortened: (§1)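 Male Sprague-Dawley thoracic aortic rings were denuded of endothelium and pretreated 30 min with compound, flavone or vehicle, then contracted with 30 nM U46619. Rings were snap-frozen in liquid N2 and homogenized in lysis buffer, then spun at 12,000g for 15 min at 4 °C. Supernatant was run in a RhoA G-LISA with HRP detection and absorbance read at 490 nm. Triplicate.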

Aorta [2] = experiment: Vasorelaxant activity in Sprague-Dawley rat thoracic aorta assessed as inhibition of phenylephirne-induced contraction in presence of 0.1 uM estrogen receptor antagonist ICI 182780; assay type: functional, tissue-based
Estrogen receptor = target: T1, Estrogen receptor (Rattus norvegicus, UniProt P06211); experiment: Displacement of [3H]estradiol from rat uterine cytosolic estrogen receptor
T1 sequence (P06211 whole entry): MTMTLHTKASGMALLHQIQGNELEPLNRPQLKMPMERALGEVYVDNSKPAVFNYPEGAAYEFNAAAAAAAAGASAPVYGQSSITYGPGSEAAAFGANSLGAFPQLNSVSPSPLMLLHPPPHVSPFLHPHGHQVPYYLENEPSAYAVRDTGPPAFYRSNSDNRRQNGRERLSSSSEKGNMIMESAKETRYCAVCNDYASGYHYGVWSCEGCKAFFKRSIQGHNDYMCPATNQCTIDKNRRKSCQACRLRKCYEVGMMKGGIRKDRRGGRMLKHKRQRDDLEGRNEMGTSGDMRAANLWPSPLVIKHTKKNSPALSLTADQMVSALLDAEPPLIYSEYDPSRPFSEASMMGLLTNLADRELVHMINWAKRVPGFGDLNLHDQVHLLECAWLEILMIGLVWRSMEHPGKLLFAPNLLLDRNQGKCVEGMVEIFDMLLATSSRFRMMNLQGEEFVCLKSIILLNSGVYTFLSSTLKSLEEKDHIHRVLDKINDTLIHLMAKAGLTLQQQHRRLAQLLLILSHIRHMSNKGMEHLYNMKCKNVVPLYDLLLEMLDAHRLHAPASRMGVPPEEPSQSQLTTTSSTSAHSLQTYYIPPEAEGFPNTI
Procedure, shortened: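 Rat uterine cytosol incubated with 0.2 nM [3H]-estradiol in 10 mM Tris (pH 7.4, 1.5 mM EDTA, 10% w/v glycerol, 1 mM PMSF), with and without ICI 182,780 to define binding. Compounds were made from 10 mM DMSO stocks and diluted into buffer, giving 0.1% v/v DMSO at the top concentration and in all lower dilutions.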

Aorta [3] = experiment: Vasorelaxant activity in Sprague-Dawley rat thoracic aorta assessed as inhibition of phenylephirne-induced contraction at highest concentration; assay type: functional, tissue-based
Procedure, shortened: (§2)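 Aortic rings 2–3 mm long from male Sprague-Dawley rats were bathed in Krebs-bicarbonate at 37 °C, pH 7.4, aerated with 95% O2/5% CO2, and equilibrated 1 h at 1 g resting tension. Rings were maximally contracted with KPSS (122.7 mM KCl) and re-equilibrated, then given submaximal phenylephrine. Endothelium was checked with acetylcholine, and cumulative concentration-response curves were run. DMSO was at most 0.1%. n = 3–5.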

Aorta [4] = experiment: Vasorelaxant activity in Sprague-Dawley rat thoracic aorta assessed as inhibition of U46619-induced vascular tension at 100 uM pretreated for 30 mins; assay type: functional, tissue-based
Procedure, shortened: (§3)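 Male Sprague-Dawley thoracic aortic rings were held in Krebs-bicarbonate at 37 °C, pH 7.4, gassed with 95% O2/5% CO2. Rings were pretreated 30 min with compound or vehicle, then contracted with 30 nM U46619, and vascular tension was recorded. Final DMSO was 0.1%. n = 2, run in duplicate.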

Aorta [5] = experiment: Vasorelaxant activity in Sprague-Dawley rat thoracic aorta assessed as inhibition of phenylephirne-induced contraction; assay type: functional, tissue-based; procedure, shortened: as §2
Aorta [6] = experiment: Vasorelaxant activity in Sprague-Dawley rat thoracic aorta assessed as inhibition of U46619-induced GTP RhoA level at 300 uM pretreated for 30 mins measured after 45 mins by spectrometric analysis; assay type: functional, tissue-based; procedure, shortened: as §1
Aorta [7] = experiment: Vasorelaxant activity in Sprague-Dawley rat thoracic aorta assessed as inhibition of U46619-induced vascular tension at 300 uM pretreated for 30 mins; assay type: functional, tissue-based; procedure, shortened: as §3

| pIC50 (Estrogen receptor) | IC50 (Estrogen receptor) | SMILES | Activity (Aorta [1]) | Activity (Aorta [2]) | Activity (Aorta [3]) | Activity (Aorta [4]) | Activity (Aorta [5]) | Activity (Aorta [6]) | Activity (Aorta [7]) |
| --- | --- | --- | --- | --- | --- | --- | --- | --- | --- |
| > 5 | – | c1ccc(C2COc3ccccc3C2)cc1 (stereo unspecified) | Active | inactive | Active | Active | – | – | – |
| – | 7590 nM | Oc1ccc(C2COc3ccccc3C2)cc1 (stereo unspecified) | Active | – | – | Active | Dose-dependent effect | – | – |
| – | 3630 nM | Oc1ccc2c(c1)OCC(c1ccccc1)C2 (stereo unspecified) | Active | – | – | Active | Dose-dependent effect | – | – |
| – | 1660 nM | Oc1ccc(C2COc3cc(O)ccc3C2)cc1 (racemic) | Active | – | – | Active | Dose-dependent effect | – | – |
| – | 661 nM | Oc1ccc(C2=Cc3ccc(O)cc3OC2)cc1 [IDRONOXIL] | Active | – | – | Active | Dose-dependent effect | – | – |
| – | 234 nM | Oc1ccc(C2=COc3cc(O)ccc3C2)cc1 [ISOPHENOXODIOL] | – | – | – | – | Dose-dependent effect | – | – |
| – | – | O=c1cc(-c2ccccc2)oc2ccccc12 | – | – | – | – | – | Active | Active |

| SMILES | pIC50 (Estrogen receptor) | IC50 (Estrogen receptor) | Activity (Aorta [1]) | Activity (Aorta [2]) | Activity (Aorta [3]) | Activity (Aorta [4]) | Activity (Aorta [5]) | Activity (Aorta [6]) | Activity (Aorta [7]) |
| --- | --- | --- | --- | --- | --- | --- | --- | --- | --- |
| C[C@]12CC[C@@H]3c4ccc(O)cc4C[C@@H](CCCCCCCCC[S+]([O-])CCCC(F)(F)C(F)(F)F)[C@H]3[C@@H]1CC[C@@H]2O (stereo partly specified) [FULVESTRANT] | – | 5.89 nM | – | – | – | – | – | – | – |
